Experiments:
[1] = species on record: Homo sapiens; experiment: Selectivity index, ratio of IC50 for butyrylcholinesterase (unknown origin) to IC50 for acetylcholinesterase (unknown origin)
[2] = target: T1, Acetylcholinesterase (Homo sapiens, UniProt P22303); experiment: Inhibition of acetylcholinesterase (unknown origin) using acetylthiocholine iodide as substrate after 25 mins by Ellmann method
In short: (§1)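 Modified Ellman assay, triplicate. Compounds dissolved in Tween 80, diluted with water to five concentrations. Mix: enzyme […], substrate (acetylthiocholine iodide or butyrylthiocholine iodide) and test compound in phosphoric acid buffer, pH 8.0, 0.1 mol/L. Incubated 25 min at 30 °C, then terminated. IC50 reported as mean ± SD of three experiments.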

[3] = Octanol-water partition coefficient, log P of the compound at pH 7.4 by shake flask method; format: physicochemical
In short: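 Shake flask partition between octanol and PBS (pH 7.4). Mixture shaken at 37 °C overnight, then centrifuged at 2000 rpm for 20 min. Phases analysed by C18 HPLC with methanol-0.1% TEA (85:15, v/v) at 1.0 mL/min and 32 °C, detection at 322 nm. Run in triplicate, log P calculated.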

[4] = target: Cholinesterase (Homo sapiens, UniProt P06276); experiment: Inhibition of butyrylcholinesterase (unknown origin) using butyrylthiocholine iodide as substrate after 25 mins by Ellmann method; in short: as §1
Chain of Cholinesterase (P06276 whole entry): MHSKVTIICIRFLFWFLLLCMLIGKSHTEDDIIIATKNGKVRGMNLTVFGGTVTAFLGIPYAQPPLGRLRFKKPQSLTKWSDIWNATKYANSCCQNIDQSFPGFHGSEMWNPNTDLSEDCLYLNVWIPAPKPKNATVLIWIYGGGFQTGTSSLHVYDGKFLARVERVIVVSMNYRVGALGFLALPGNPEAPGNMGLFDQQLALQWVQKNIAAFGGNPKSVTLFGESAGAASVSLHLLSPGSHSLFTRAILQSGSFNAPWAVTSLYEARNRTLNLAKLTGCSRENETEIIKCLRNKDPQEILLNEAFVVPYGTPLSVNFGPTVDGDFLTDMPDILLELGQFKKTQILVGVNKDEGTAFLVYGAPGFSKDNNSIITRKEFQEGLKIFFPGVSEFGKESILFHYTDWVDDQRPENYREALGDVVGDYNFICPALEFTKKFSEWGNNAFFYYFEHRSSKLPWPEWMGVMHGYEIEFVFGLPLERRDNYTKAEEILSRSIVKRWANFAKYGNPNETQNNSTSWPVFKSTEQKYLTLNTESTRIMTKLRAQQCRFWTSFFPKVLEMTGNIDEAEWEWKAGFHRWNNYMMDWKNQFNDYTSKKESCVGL

[5] = Inhibition of carboxylesterase (unknown origin) using 4-nitrophenyl acetate as substrate by UV-Vis spectrophotometer; design: species or system Homo sapiens
In short: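 Read-out was 4-nitrophenol released by CaE hydrolysis of 1.0 mmol/L 4-nitrophenyl acetate, measured at 405 nm. Reactions ran in 100 mmol/L potassium phosphate buffer, pH 8.0, at 25 °C. CaE activity was taken as proportional to 4-nitrophenol concentration.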

[6] = target: T1, Acetylcholinesterase; experiment: Potency index, ratio of rivastigmine IC50 to compound IC50 for acetylcholinesterase (unknown origin)
[7] = compound: COc1cc(/C=C/C(=O)Nc2ccccc2)ccc1OCCCCCCN1CCCCC1; experiment: Mixed type inhibition of acetylcholinesterase (unknown origin) assessed as Km for substrate at 0.82 uM using acetylthiocholine iodide as substrate by Michaelis-Menten plot analysis (reference value: 5.99 mM); conditions: Homo sapiens
[8] = compound: COc1cc(/C=C/C(=O)Nc2ccccc2)ccc1OCCCCCCN1CCCCC1; experiment: Mixed type inhibition of acetylcholinesterase (unknown origin) assessed as Km for substrate at 0.41 uM using acetylthiocholine iodide as substrate by Michaelis-Menten plot analysis (reference value: 5.99 mM); conditions: Homo sapiens
[9] = compound: COc1cc(/C=C/C(=O)Nc2ccccc2)ccc1OCCCCCCN1CCCCC1; experiment: Mixed type inhibition of acetylcholinesterase (unknown origin) assessed as enzyme Vmax at 0.82 uM using acetylthiocholine iodide as substrate by Michaelis-Menten plot analysis (reference value: 0.027 deltaA/min); conditions: Homo sapiens
[10] = compound: COc1cc(/C=C/C(=O)Nc2ccccc2)ccc1OCCCCCCN1CCCCC1; experiment: Mixed type inhibition of acetylcholinesterase (unknown origin) assessed as Km for substrate at 0.18 uM using acetylthiocholine iodide as substrate by Michaelis-Menten plot analysis (reference value: 5.99 mM); conditions: Homo sapiens
[11] = compound: COc1cc(/C=C/C(=O)Nc2ccccc2)ccc1OCCCCCCN1CCCCC1; experiment: Mixed type inhibition of acetylcholinesterase (unknown origin) assessed as enzyme Vmax at 0.41 uM using acetylthiocholine iodide as substrate by Michaelis-Menten plot analysis (reference value: 0.027 deltaA/min); conditions: Homo sapiens
[12] = compound: COc1cc(/C=C/C(=O)Nc2ccccc2)ccc1OCCCCCCN1CCCCC1; experiment: Mixed type inhibition of acetylcholinesterase (unknown origin) assessed as enzyme Vmax at 0.18 uM using acetylthiocholine iodide as substrate by Michaelis-Menten plot analysis (reference value: 0.027 deltaA/min); conditions: Homo sapiens

## CCOC(=O)/C=C/c1ccc(OCCCCCCN2CCCC2)c(OC)c1
[1]
  Ratio IC50: 74.6
[2]
  IC50: 5.05 µM
[3]
  logD: 1.82
[4]
  IC50: 377 µM
[5]
  IC50: > 500 µM

## COc1cc(/C=C/C(=O)Nc2ccccc2)ccc1OCCCCCCCCCCN1CCCC1
[1]
  Ratio IC50: 0.22
[2]
  IC50: 13.5 µM
[3]
  logD: 1.86
[4]
  IC50: 2.99 µM
[5]
  IC50: > 500 µM

## CCN(CC)CCCCCCCCCCOc1ccc(/C=C/C(=O)Nc2ccccc2)cc1OC
[1]
  Ratio IC50: 0.57
[2]
  IC50: 14.9 µM
[3]
  logD: 1.83
[4]
  IC50: 8.47 µM
[5]
  IC50: > 500 µM

## CCN(CC)CCCCOc1ccc(/C=C/C(=O)Nc2ccccc2)cc1OC
[1]
  Ratio IC50: 0.6
[2]
  IC50: 41.6 µM
[3]
  logD: 1.59
[4]
  IC50: 25.1 µM
[5]
  IC50: > 500 µM

## COc1cc(/C=C/C(=O)O)ccc1OCCCCCCN1CCCC1
[1]
  Ratio IC50: 4.1
[2]
  IC50: 69.9 µM
[3]
  logD: 1.29
[4]
  IC50: 287 µM
[5]
  IC50: > 500 µM

## COc1cc(/C=C/C(=O)Nc2ccccc2)ccc1OCCCCCCN(C)C
[1]
  Ratio IC50: 0.8
[2]
  IC50: 8.4 µM
[3]
  logD: 1.69
[4]
  IC50: 6.72 µM
[5]
  IC50: > 500 µM

## COc1cc(/C=C/C(=O)Nc2ccccc2)ccc1OCCCN1CCCCC1
[1]
  Ratio IC50: 0.33
[2]
  IC50: 14.5 µM
[3]
  logD: 1.58
[4]
  IC50: 4.78 µM
[5]
  IC50: > 500 µM

## COc1cc(/C=C/C(=O)Nc2ccccc2)ccc1OCCCCN1CCCCC1
[1]
  Ratio IC50: 0.8
[2]
  IC50: 7.14 µM
[3]
  logD: 1.61
[4]
  IC50: 5.69 µM
[5]
  IC50: > 500 µM

## COc1cc(/C=C/C(=O)Nc2ccccc2)ccc1OCCN1CCCCC1
[1]
  Ratio IC50: 0.12
[2]
  IC50: 19.4 µM
[3]
  logD: 1.56
[4]
  IC50: 2.34 µM
[5]
  IC50: > 500 µM

## CCN(CC)CCCCCCOc1ccc(/C=C/C(=O)Nc2ccccc2)cc1OC
[1]
  Ratio IC50: 2.66
[2]
  IC50: 1.83 µM
[3]
  logD: 1.7
[4]
  IC50: 4.86 µM
[5]
  IC50: > 500 µM

## CCN(C)C(=O)Oc1cccc([C@H](C)N(C)C)c1 [RIVASTIGMINE]
[3]
  logD: 1.68
[5]
  IC50: 31.1 µM

## CCN(CC)CCOc1ccc(/C=C/C(=O)Nc2ccccc2)cc1OC
[1]
  Ratio IC50: 0.28
[2]
  IC50: 41.1 µM
[3]
  logD: 1.53
[4]
  IC50: 11.5 µM
[5]
  IC50: > 500 µM

## COc1cc(/C=C/C(=O)Nc2ccccc2)ccc1OCCCCCN1CCCC1
[1]
  Ratio IC50: 0.77
[2]
  IC50: 6.21 µM
[3]
  logD: 1.64
[4]
  IC50: 4.78 µM
[5]
  IC50: > 500 µM

## COc1cc(/C=C/C(=O)Nc2ccccc2)ccc1OCCCCCCN1CCCC1
[6]
  Ratio IC50: 9
[1]
  Ratio IC50: 2.01
[2]
  IC50: 1.11 µM
[3]
  logD: 1.76
[4]
  IC50: 2.23 µM
[5]
  IC50: > 500 µM

## COc1cc(/C=C/C(=O)Nc2ccccc2)ccc1OCCCCCN1CCCCC1
[1]
  Ratio IC50: 1.23
[2]
  IC50: 4.8 µM
[3]
  logD: 1.65
[4]
  IC50: 5.9 µM
[5]
  IC50: > 500 µM

## CCN(CC)CCCCCCCCOc1ccc(/C=C/C(=O)O)cc1OC
[1]
  Ratio IC50: 95.1
[2]
  IC50: 3.18 µM
[3]
  logD: 1.51
[4]
  IC50: 302 µM
[5]
  IC50: > 500 µM

## COc1cc(/C=C/C(=O)Nc2ccccc2)ccc1OCCN1CCCC1
[1]
  Ratio IC50: 0.36
[2]
  IC50: 35.1 µM
[3]
  logD: 1.54
[4]
  IC50: 12.7 µM
[5]
  IC50: > 500 µM

## CCN(CC)CCCCCCOc1ccc(/C=C/C(=O)O)cc1OC
[1]
  Ratio IC50: 98.6
[2]
  IC50: 2.67 µM
[3]
  logD: 1.29
[4]
  IC50: 263 µM
[5]
  IC50: > 500 µM

B1: Acetylcholinesterase (Homo sapiens), P22303 (protein)
chain: MRPPQCLLHTPSLASPLLLLLLWLLGGGVGAEGREDAELLVTVRGGRLRGIRLKTPGGPVSAFLGIPFAEPPMGPRRFLPPEPKQPWSGVVDATTFQSVCYQYVDTLYPGFEGTEMWNPNRELSEDCLYLNVWTPYPRPTSPTPVLVWIYGGGFYSGASSLDVYDGRFLVQAERTVLVSMNYRVGAFGFLALPGSREAPGNVGLLDQRLALQWVQENVAAFGGDPTSVTLFGESAGAASVGMHLLSPPSRGLFHRAVLQSGAPNGPWATVGMGEARRRATQLAHLVGCPPGGTGGNDTELVACLRTRPAQVLVNHEWHVLPQESVFRFSFVPVVDGDFLSDTPEALINAGDFHGLQVLVGVVKDEGSYFLVYGAPGFSKDNESLISRAEFLAGVRVGVPQVSDLAAEAVVLHYTDWLHPEDPARLREALSDVVGDHNVVCPVAQLAGRLAAQGARVYAYVFEHRASTLSWPLWMGVPHGYEIEFIFGIPLDPSRNYTAEEKIFAQRLMRYWANFARTGDPNEPRDPKAPQWPPYTAGAQQYVSLDLRPLEVRRGLRAQACAFWNRFLPKLLSATDTLDEAERQWKAEFHRWSSYMVHWKNQFDHYSKQDRCSDL
[7]
  Km: 8.85 mM
[8]
  Km: 7.71 mM
[9]
  Vmax: 0.015 deltaA/min
[10]
  Km: 6.69 mM
[11]
  Vmax: 0.019 deltaA/min
[12]
  Vmax: 0.023 deltaA/min
